Values after ≈ are worked out from the molar mass of the structure shown. Active and inactive are the calls of the source. The calls are words filed in the database; no cut-off is given here.
Columns and labels:
Schistosoma mansoni [1] = test: Antischistosomal activity in juvenile Schistosoma mansoni infected in mouse assessed as female worm reduction at 400 mg/kg, po after 28 days; type: functional; set-up: scale not given: the % may be the effect or the level left
Method in brief: (§1)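 Mice were infected with about 80 cercariae on day 0. A single oral dose was given, dissolved or suspended in 3% ethanol/7% Tween 80 vehicle: groups of three mice on day 21 (juvenile) and groups of five on day 49 (adult). Mice were killed by CO₂ 28 days after treatment and dissected for total and female worm counts versus vehicle controls. Medians were compared by Kruskal–Wallis test.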

Schistosoma mansoni [2] = test: Antischistosomal activity in juvenile Schistosoma mansoni infected in mouse assessed as total worm reduction at 400 mg/kg, po after 28 days; type: functional; set-up: scale not given: the % may be the effect or the level left; method in brief: as §1
Schistosoma mansoni [3] = test: Antischistosomal activity in adult Schistosoma mansoni infected in mouse assessed as female worm reduction at 400 mg/kg, po after 28 days; type: functional; set-up: scale not given: the % may be the effect or the level left; method in brief: as §1
Schistosoma mansoni [4] = test: Antischistosomal activity against adult Schistosoma mansoni assessed as motility reduction at 10 ug/ml after 120 hrs; type: functional; set-up: scale not given: the % may be the effect or the level left
Method in brief: (§2)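 Adult worms were recovered from infected mice by portal perfusion with warm DMEM containing 2 mM L-glutamine, penicillin/streptomycin, 20 mM Hepes and heparin. Host red cells were removed and the worms moved to DMEM with 10% FCS, glutamine and antibiotics. Compounds were added from 10 mg/mL DMSO stocks. At 120 h, motility disturbances and morphological changes were scored.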

Schistosoma mansoni [5] = test: Antischistosomal activity against adult Schistosoma mansoni assessed as morphological changes at 10 ug/ml after 120 hrs; type: functional, organism-based; method in brief: as §2
Schistosoma mansoni [6] = test: Antischistosomal activity in adult Schistosoma mansoni infected in mouse assessed as total worm reduction at 400 mg/kg, po after 28 days; type: functional; set-up: scale not given: the % may be the effect or the level left; method in brief: as §1
Liver microsomes = test: Metabolic stability in human liver microsomes at 1 uM after 120 mins by LC-MS/MS; type: ADME, Microsome; conditions: 2 h
Method in brief: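 Compound at 1 µM was incubated at 37 °C with 0.5 mg/mL microsomes. Reactions were started with an NADPH-regenerating system and stopped with ice-cold MeOH. Loss of parent compound over 120 min was followed by LC–MS/MS.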

Schistosoma mansoni [7] = test: Antischistosomal activity against adult Schistosoma mansoni; type: functional, organism-based
Schistosoma mansoni [8] = test: Antischistosomal activity in juvenile Schistosoma mansoni infected in mouse assessed as female worm reduction at 200 mg/kg, po after 28 days; type: functional; set-up: scale not given: the % may be the effect or the level left
Method in brief: (§3)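 Mice infected with ca. 80 S. mansoni cercariae on day 0; single oral dose given on day 21 post-infection (juvenile stage) in 3% ethanol/7% Tween 80 vehicle, groups of three mice. Sacrificed by CO₂ 28 days post-treatment and dissected; total and female worm reduction rates versus vehicle controls, Kruskal–Wallis test comparing medians.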

Schistosoma mansoni [9] = test: Antischistosomal activity in juvenile Schistosoma mansoni infected in mouse assessed as total worm reduction at 200 mg/kg, po after 28 days; type: functional; set-up: scale not given: the % may be the effect or the level left; method in brief: as §3

Row | SMILES | Activity (Schistosoma mansoni [1]) [%] | Activity (Schistosoma mansoni [2]) [%] | Activity (Schistosoma mansoni [3]) [%] | Activity (Schistosoma mansoni [4]) [%] | Activity (Schistosoma mansoni [5]) | Activity (Schistosoma mansoni [6]) [%] | Stability (Liver microsomes) | IC50 (Schistosoma mansoni [7]) [µg/mL] | Activity (Schistosoma mansoni [8]) [%] | Activity (Schistosoma mansoni [9]) [%]
1 | O=C(N1CCCCC1)N1CC(=O)N2CCc3ccccc3C2C1 (stereo not drawn) | 34 | 27 | 9 | 38 | Active | 1 |  |  |  | 
2 | O=C1CCC(C(=O)N2CC(=O)N3CCc4ccccc4C3C2)CC1 (racemic) | 41 | 25 | 81 | 0 | Active | 79 |  |  |  | 
3 | O=C1CN(C(=O)[C@H]2CC[C@]3(CC2)OO[C@]2(O3)C3CC4CC(C3)CC2C4)CC2c3ccccc3CCN12 (stereo partly drawn) | 0 | 0 | 0 | 0 | inactive | 0 |  |  |  | 
4 | O=C(N1CCNCC1)N1CC(=O)N2CCc3ccccc3C2C1 (stereo not drawn) | 23 | 25 | 0 | 0 | inactive | 0 |  |  |  | 
5 | O=C(N1CCOCC1)N1CC(=O)N2CCc3ccccc3C2C1 (stereo not drawn) | 22 | 14 | 0 | 0 | inactive | 0 |  |  |  | 
6 | O=C1CN(C(=O)C23CC4CC(CC(C4)C2)C3)CC2c3ccccc3CCN12 (stereo not drawn) | 56 | 42 | 0 | 0 | inactive | 0 |  |  |  | 
7 | O=C(C1CCC(F)(F)CC1)N1CC(=O)N2CCc3ccccc3C2C1 (stereo not drawn) | 44 | 38 | 39 | 25 | Active | 40 | Stable |  |  | 
8 | O=C(C1CCCCC1)N1CC(=O)N2CCc3ccccc3C2C1 (stereo not drawn) [PRAZIQUANTEL] | 18 | 7 | 98 | 100 | Active | 96 |  | 0.37 (≈ 1.18 µM) |  | 
9 | O=C(N1CCC(F)(F)CC1)N1CC(=O)N2CCc3ccccc3C2C1 (stereo not drawn) | 38 | 38 | 0 | 0 | inactive | 12 | Stable |  |  | 
10 | O=C1CN(C(=O)[C@H]2CC[C@]3(CC2)OO[C@]2(O3)C3CC4CC(C3)CC2C4)CCN1 |  |  | 13 | 0 | inactive | 1 |  |  | 85 | 85
